Most compounds without a hit are left out; they make up all but 2.3% or so of the library.
TPT1 inh: blocks Candida albicans tRNA 2'-phosphotransferase; recombinant caTPT1, FP RNA substrate dephosphorylation; inhibition, % at 5 µM; 300,000 tested, 0.81% active; AID 1962;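 active = inhibition above the mean of all tested compounds plus 3 SD, set per screening campaign, cut at about 24% in these data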;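 also: plate controls were DMSO alone for no effect and ferristatin control at 100 nM for full effect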
CRFBP-R2 agonist: CRF-BP/CRF-R2 complex agonism | HEK293 CRF-R2/CRF-BP, calcium dye fluorescence (FLIPR); percent of saturating CRF peptide response | activation, % at 13.2 µM | 350,000 tested, 0.46% active | AID 588473;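 active = activation of at least 50%, plus an integration ratio under a set limit after plate pattern correction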;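 also: plate controls were neutral control wells without compound for no effect and CRF at EC100 for full effect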
CRFBP-R2 block: CRF-BP/CRF-R2 complex antagonism; inhibition, % at 11.8 µM; HEK293 CRF-R2/CRF-BP, CRF-induced calcium fluorescence; 350,000 tested, 0.59% active; AID 588475;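 active = inhibition of the ligand-induced calcium signal above about 50% at the single tested concentration, limit read from the data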
Rpn11 inh: Rpn11 (human) deubiquitinase inhibition | O00487 | human 26S proteasome, Ub4-pepOG fluorescence polarization; 20S core pre-blocked with epoxomicin | calls only at 20 µM | 360,000 tested, 0.59% active;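 active = inhibition at 20 µM, scaled to each plate's controls, above about 33%, limit read from the data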
CSN deneddyl inh: CSN deneddylation inhibition; 360,000 tested, 0.38% active; inhibition, % at 12.5 µM; AID 651999; Purified CSN, SCF-Nedd8-OG deneddylation, fluorescence polarization;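 active = pattern-corrected inhibition above about 35%, with an unprinted fluorescence ratio check between 0.5 and 1.5, limit read from the data, passing the limit was not always enough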;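 also: 0% = enzyme with substrate and 100% = substrate without enzyme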
Target sequence (Q92905 whole entry, looked up, one chain of several): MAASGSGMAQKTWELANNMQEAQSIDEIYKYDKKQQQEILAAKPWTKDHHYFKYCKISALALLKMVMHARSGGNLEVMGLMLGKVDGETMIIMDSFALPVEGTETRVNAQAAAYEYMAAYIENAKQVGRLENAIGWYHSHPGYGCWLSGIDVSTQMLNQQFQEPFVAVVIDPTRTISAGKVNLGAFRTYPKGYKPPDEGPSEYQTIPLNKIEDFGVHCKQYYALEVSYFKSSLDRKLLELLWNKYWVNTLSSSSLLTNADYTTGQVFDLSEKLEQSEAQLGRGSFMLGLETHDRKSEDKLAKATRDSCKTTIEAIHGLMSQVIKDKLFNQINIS
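test system = HEK293T-derived human Csn5 enzyme | amount = 0.24 nM Csn5 enzyme, final concentration | medium = Tris/NaCl/DTT buffer, pH 7.5 | schedule = 90 min reaction at room temperature | signal = FP | evaluation = inhibition of Csn5 cleavage, % | compound dosing = single dose of 12.5 µM compound with 0.25% DMSO | probe or stimulus = 10 nM SCFSkp2-Nedd8OG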
HNF4A DNA FP: change in binding of human HNF4 alpha to DNA; HNF4a-FITC DNA binding, fluorescence polarization, 1 h; P41235; activity change, % at 10 µM; 360,000 tested, 0.3% active; AID 1224865; in the data active = activity change above about 30%, passing the limit was not always enough
caTPT1 confirm: TPT1 (C. albicans) inhibition, confirmation | shares compounds with TPT1 inh | 2,400 tested, 74% active | inhibition, % at 5 µM | AID 2149 | recombinant caTPT1, fluorescence polarization, RNase T1 coupled;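 active = inhibition above the primary screen limit, the mean inhibition of all tested compounds plus 3 SD, cut at about 25% in these data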
RNase T1 inh: RNase T1 inhibition in TPT1 counter-screen | inhibition, % at 5 µM | shares compounds with TPT1 inh | RNase T1 cleavage, fluorescence polarization, 1536-well | 2,400 tested, 83% active;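 active = inhibition above the solvent-only control well mean plus 3 SD, limit set per screening run, cut at about 23% in these data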;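 also: plate controls were DMSO wells with enzyme for no effect and wells without RNase T1 for full effect; inhibitors block cleavage so intact labeled substrate keeps polarization high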
Target sequence (P00651 whole entry, looked up): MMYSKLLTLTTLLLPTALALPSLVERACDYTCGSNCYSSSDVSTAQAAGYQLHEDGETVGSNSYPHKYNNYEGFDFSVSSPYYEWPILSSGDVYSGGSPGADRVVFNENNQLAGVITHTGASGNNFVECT
* marks the source's active call; other numbers are inactive results; i = inactive; . = not tested or not shown; + = active, no number.

SMILES | TPT1 inh | CRFBP-R2 agonist | CRFBP-R2 block | Rpn11 inh | CSN deneddyl inh | HNF4A DNA FP | caTPT1 confirm | RNase T1 inh
COc1ccc(S(=O)(=O)NC(CC(=O)N2CCC3(CC2)OCCO3)c2ccco2)cc1 (centres undefined) | 0.6 | -1.2 | -0.1 | i | 2.9 | -2.6 | . | .
CCN(CC)c1ccc(N=Cc2c(O)n(CCc3ccc(OC)c(OC)c3)c(=O)[nH]c2=O)cc1 | 43.3* | 127.4* | -115.1 | . | -2.0 | 11.8 | 80.5* | 93.4*
CCOC(=O)C1=C(N)Oc2ccccc2C12C(=O)N(CC(=O)OC)C(CC(=O)OC)=C2C(=O)OC (centres undefined) | 3.2 | 0.3 | -18.7 | i | 5.9 | -2.0 | . | .
C#CC1(O)CCC2C3CCC4=C/C(=N/OCC(=O)NCC(=O)NC(C(=O)O)C(C)C)CC[C@]4(C)C3CC[C@@]21C (some centres undefined) | . | 0.8 | -0.8 | i | 1.2 | -2.5 | . | .
CN1C(=O)C(=Cc2ccc(N3CCOCC3)o2)C(=O)N(C)C1=S | 56.8* | 239.1* | -200.9 | . | 175.7 | 86.6* | 114.3* | 118.0*
Cc1ccc(C2=NC(C)(C)N3C2C3c2ccc([N+](=O)[O-])cc2)cc1 (centres undefined) | -1.4 | -0.5 | 12.7 | i | -13.1 | 0.4 | . | .
Oc1ccc2c3c1O[C@H]1c4[nH]c5ccccc5c4C[C@@]4(O)[C@@H](C2)N(CC2CC2)CC[C@]314 | 2.1 | 0.6 | -12.9 | i | -2.8 | 3.6 | . | .
CCOC(=O)C1C(=O)N(C)C2(C)CC1c1cc(OC)ccc1O2 (centres undefined) | -3.3 | -1.3 | 9.0 | i | 3.7 | 7.5 | . | .
CCN1CCN(C(=O)COc2cc(=O)n(CC)c3ccccc23)CC1 | -2.0 | 0.4 | 4.7 | i | 0.1 | 0.1 | . | .
CC(C)CNC(=O)c1c(N)n(Cc2ccco2)c2nc3ccccc3nc12 | 28.5* | 19.1 | -38.8 | i | 16.6 | 3.5 | 16.1 | 23.0*
CCCCn1c(O)c(/C(CC)=N/N2CCCCC2c2cccnc2)c(=O)[nH]c1=S (centres undefined) | 19.5 | 9.7 | -25.7 | i | 6.2 | 6.7 | . | .
CC(C)C[C@H]1COc2cc(N3CCN(C)CC3)ccc2S(=O)(=O)N1 | . | . | . | . | 2.7 | 3.0 | . | .
CCCCN1C(=O)/C(=C/c2ccc(N3CCCCCC3)cc2)C(=O)NC1=S | 36.5* | . | . | . | . | . | 32.7* | 43.1*
C=CCN1C(=O)/C(=C\c2ccc(N3CCOCC3)o2)C(=O)NC1=S | 107.9* | 40.2 | -29.1 | . | 112.2 | 56.0* | 120.3* | 123.6*
O=C(COc1ccc2c3c(c(=O)oc2c1)CCC3)N1C[C@H]2C[C@@H](C1)c1cccc(=O)n1C2 | 4.8 | -1.1 | -1.5 | i | -2.4 | 3.8 | . | .
CN1C(=O)/C(=C\c2ccc(N3CCCCC3)o2)C(=O)NC1=S | 113.0* | 130.1* | -68.7 | . | 172.0 | 181.5 | 141.6* | 135.5*
CN1C(=O)C(=Cc2ccc(Sc3ccccc3)o2)C(=O)N(C)C1=S | 36.5* | 0.9 | -3.0 | + | 18.0 | -0.5 | 23.8 | 37.5*
O=c1c2ccccc2nc(-c2ccco2)n1-c1ccncc1 | -3.5 | -0.3 | -16.3 | i | -5.7 | 4.4 | . | .
CN(C)C(=Nc1ccccc1)P(=S)(N(C)C)N(C)C | -0.7 | 2.9 | -27.9 | i | -3.5 | 4.0 | . | .
NCCCP(=O)(O)CCc1ccccc1 | 2.1 | 0.1 | 11.1 | i | -0.6 | -1.2 | . | .
O=C1NC(=O)N(c2ccc3c(c2)OCO3)C(=O)/C1=C/c1cccs1 | 4.3 | 0.0 | -3.8 | i | 4.0 | -2.8 | . | .
COC(=O)c1ccccc1N=Cc1c(O)[nH]c(=O)[nH]c1=O | 0.2 | 0.5 | 13.7 | i | -0.9 | 3.1 | . | .
CN1C(=O)/C(=C/c2ccc(N3CCCCCC3)o2)C(=O)NC1=S | 167.4* | 44.7 | -34.1 | . | 154.2 | 158.3 | 144.9* | 138.2*
CCOc1ccc(N2C(=O)NC(=O)/C(=C\c3ccc(N4CCCCC4)o3)C2=O)cc1 | 138.1* | 56.9* | -40.5 | . | 138.3 | 181.4 | 148.6* | 145.9*
COc1ccc(OC)c(N2C(=O)/C(=C/c3ccco3)C(=O)NC2=S)c1 | 67.9* | 1.5 | 8.3 | . | . | . | 54.6* | 27.0*
SMILES | TPT1 inh | CRFBP-R2 agonist | CRFBP-R2 block | Rpn11 inh | CSN deneddyl inh | HNF4A DNA FP | caTPT1 confirm | RNase T1 inh
O=[N+]([O-])CCO | . | -0.5 | 6.5 | i | -1.0 | 0.3 | . | .
CSc1ncc(/C=C2/C(=O)NC(=O)N(C3CCCCC3)C2=O)cn1 | 31.5* | 2.1 | -13.3 | i | 6.0 | 2.6 | 31.6* | 42.7*
Cc1cc(C=C2C(=O)N(C)C(=O)N(C)C2=O)c(C)n1-c1ccccc1 | 1.3 | 6.8 | 31.8 | i | 7.1 | -1.4 | . | .
COc1cccc(CNCCc2ccc3c(c2)OCO3)c1OC | 0.8 | -1.3 | 12.9 | i | 2.3 | -0.6 | . | .
CCCNC(=O)c1c(N)n(Cc2ccco2)c2nc3ccccc3nc12 | 15.4 | 23.3 | -26.1 | . | . | . | . | .
CCC(=Nc1ccc2c(c1)CCC2)c1c(O)n(C)c(=O)n(C)c1=O | -0.9 | 3.3 | -4.3 | i | -1.3 | -1.4 | . | .
CN1CCN(c2ccc(/C=C3\C(=O)NC(=S)N(c4cccc(Br)c4)C3=O)o2)CC1 | 131.7* | 163.8* | -179.8 | . | 138.9 | 127.7 | 151.8* | 142.3*
CCOP(=O)(OCC)C(NC(=O)c1ccc(Cl)cc1)=C(Cl)Cl | 49.3* | 1.7 | -2.0 | i | -0.2 | -0.8 | -0.2 | 4.9
O=C1NC(=O)C(=Cc2ccc(-c3ccc(F)cc3O)o2)C(=O)N1 | 25.1* | 16.6 | -57.2 | i | -2.3 | -0.8 | 42.5* | 62.9*
CC(C)OCCCNC(=O)c1c(N)n(Cc2cccs2)c2nc3ccccc3nc12 | 26.5* | -1.6 | -0.9 | i | 6.8 | 3.6 | 10.3 | 12.4
O=C1NC(=O)C(=Cc2ccc(N3CCOCC3)cc2)C(=O)N1 | -2.9 | 0.3 | 25.9 | i | -2.7 | -0.5 | . | .
O=C1NC(=O)N(c2cccc(F)c2)C(=O)/C1=C/c1ccc(N2CCOCC2)cc1 | 7.8 | 1.0 | -9.1 | i | 8.8 | -0.5 | . | .
C#C[C@]1(O)CC[C@H]2[C@@H]3CCC4=Cc5nc6nc7ccccc7n6cc5C[C@]4(C)[C@H]3CC[C@@]21C | 32.2* | 41.3 | -27.1 | i | 14.4 | 10.0 | 33.4* | 43.9*
C/C(=N\N1CCCCC1c1cccnc1)c1c(O)n(C2CCCCC2)c(=S)[nH]c1=O (centres undefined) | 82.3* | 2.7 | -29.1 | . | 7.2 | 61.1* | 123.4* | 132.8*
CCN(CCO)c1ccc(N=Cc2c(O)n(C)c(=S)[nH]c2=O)cc1 | 57.4* | 87.0* | -101.5 | . | 24.7 | 2.0 | 86.4* | 94.0*
Cc1ccc(/C=C2\C(=O)NC(=O)N(CCc3ccc(F)cc3)C2=O)o1 | 20.0 | 7.9 | -46.9 | i | 5.3 | -0.1 | . | .
CCCCCn1c(NC(=O)c2ccco2)c(C(=O)OCC)c2nc3ccccc3nc21 | 36.3* | 0.7 | -49.3 | i | 30.4 | 9.9 | 31.0* | 42.7*
